Source: ChEMBL document CHEMBL1124987, “7-Deaza-2-phenyladenines: structure-activity relationships of potent A1 selective adenosine receptor antagonists” (J Med Chem, 1990)
Active and inactive are the calls of the source. The rule behind the calls is not given here.

Key:
[1] = target: Adenosine A2 receptor (Rattus norvegicus, UniProt P29276+P30543); assay: Binding affinity against Adenosine A2 receptor from rat striatal membrane using [3H]NECA as radioligand
[2] = target: T1, Adenosine receptor A1 (Rattus norvegicus, UniProt P25099); assay: Binding affinity against Adenosine A1 receptor from rat brain membrane using [3H]R-PIA as radioligand
T1 sequence (P25099 whole entry): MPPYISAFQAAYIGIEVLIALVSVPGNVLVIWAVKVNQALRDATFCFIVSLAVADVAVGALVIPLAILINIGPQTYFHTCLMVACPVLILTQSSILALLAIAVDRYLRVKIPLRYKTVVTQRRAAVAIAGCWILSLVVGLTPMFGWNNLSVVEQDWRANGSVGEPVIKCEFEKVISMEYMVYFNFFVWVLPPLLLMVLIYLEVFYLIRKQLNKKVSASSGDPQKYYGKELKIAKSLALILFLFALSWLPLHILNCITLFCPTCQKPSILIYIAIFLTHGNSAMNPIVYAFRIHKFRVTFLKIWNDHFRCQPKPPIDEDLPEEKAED
Procedure, shortened: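 Rat cerebral cortical membranes; displacement of [3H]-(R)-PIA (Kd 1 nM) by a range of test concentrations. Nonspecific binding defined with 5 mM theophylline. Triplicate determinations in three separate experiments. IC50 converted to Ki via Cheng-Prusoff.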

[3] = target: T2, Adenosine A2 receptor (Rattus norvegicus) (UniProt P29276+P30543); assay: Inhibition of adenylate cyclase stimulation via Adenosine A2 receptor by NECA in rat pheochromocytoma PC12 cells; assay type: functional, cell-based; conditions: PC-12
Procedure, shortened: (§1)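 Membranes from rat pheochromocytoma PC12 cells; adenylate cyclase activated via A2 receptors by NECA, measured with a range of antagonist concentrations. K_B from the Schild equation using the ratio of NECA EC50 values with and without antagonist. Means ± SEM of three separate experiments in triplicate.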

[4] = target: T3, Adenosine receptor A1 (Rattus norvegicus) (UniProt P25099); assay: Reversal of adenylate cyclase inhibition via Adenosine A1 receptor by R-PIA in rat fat cells; assay type: functional, cell-based
T3 sequence (whole entry): T1 sequence (P25099 whole entry)
Procedure, shortened: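 Rat fat cell membranes; adenylate cyclase inhibited by R-PIA through A1 receptors, and antagonist reversal measured. K_B calculated with the Schild equation from the ratio of R-PIA IC50 values with and without antagonist.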

[5] = target: T2, Adenosine A2 receptor (Rattus norvegicus); assay: Inhibition of adenylate cyclase stimulation via Adenosine A2 receptor by NECA in rat striatal membrane; assay type: functional, cell membranes; conditions: Striatum
Procedure, shortened: (§2)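 Rat striatal membranes; adenylate cyclase stimulated by NECA through A2 receptors, with antagonist present or absent. K_B derived by Schild equation from the NECA EC50 ratio with versus without antagonist.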

[6] = target: T2, Adenosine A2 receptor (Rattus norvegicus); assay: Inhibition of adenylate cyclase activity via A2 receptors by NECA in rat PC12 cells; c = Noncompetitive inhibition; assay type: functional, cell-based; conditions: PC-12; procedure, shortened: as §1
[7] = target: T2, Adenosine A2 receptor (Rattus norvegicus); assay: Inhibition of adenylate cyclase stimulation via Adenosine A2 receptor by NECA in rat striatal membrane; b= No effect; assay type: functional; procedure, shortened: as §2

Compound	Ki [1]	Ki [2]	Kb [3]	Kb [4]	Kb [5]	Kb [6]	Kb [7]
Cc1[nH]c2ncnc(O)c2c1C	176 µM	58 µM	33 µM				
Nc1ncnc2c1ccn2-c1ccccc1	25 µM	3.1 µM	17 µM	4.6 µM			
CSc1nc(SC)c2c3c(n(-c4ccccc4)c2n1)CCCC3	> 250 µM	97.8 µM					
Nc1ncnc2c1c1c(n2-c2ccccc2)CCCC1	10.9 µM	3.24 µM	7.5 µM		31.6 µM		
CCCCCCn1c(C)c(C)c2c(N)ncnc21	263 µM	60 µM	42 µM				
Sc1nc(S)c2c3c(n(-c4ccccc4)c2n1)CCCC3	> 250 µM	84.8 µM					
Cc1c(C)n([C@H]2C[C@H](O)[C@@H](CO)O2)c2ncnc(N)c12	> 250 µM	> 250 µM					
Cc1c(C)n(Cc2ccc(Br)cc2)c2ncnc(N)c12	154.9 µM	> 100 µM					
O=c1[nH]cnc2c1c1c(n2-c2ccccc2)CCCC1		2.07 µM					
C=CCn1c(C)c(C)c2c(N)ncnc21	83 µM	49 µM	40 µM				
Cc1[nH]c2ncnc(N)c2c1C	208 µM	55 µM					
COc1cccc(-n2c(C)c(C)c3c(N)ncnc32)c1OC		54.3 µM					
Nc1ncnc2c1c(C(=O)O)c(C(=O)O)n2-c1ccccc1		67 µM					
c1ccc(-n2c3ccccc3c3c(NC4CCCCC4)ncnc32)cc1	133 µM	1.96 µM					
Oc1ncnc2c1c1ccccc1n2-c1ccccc1	1.44 µM		0.22 µM	1.4 µM			
Cc1c(C)n(-c2ccccc2)c2nc(-c3ccccc3)nc(N)c12	0.024 µM	0.036 µM					
Nc1ncnc2c1c(C=O)c(C=O)n2-c1ccccc1	76.3 µM	50.1 µM					
CS(=O)(=O)c1nc(S(C)(=O)=O)c2c3c(n(-c4ccccc4)c2n1)CCCC3	157 µM	16.9 µM					
Cc1nc(N)c2c(C)c(C)[nH]c2n1	> 250 µM	88 µM					
Oc1ncnc2c1c1c(n2-c2ccccc2)CCCC1	1.35 µM		0.87 µM		1.76 µM		
Clc1ncnc2c1c1ccccc1n2-c1ccccc1	4.06 µM	2.42 µM					

The remaining lines, values ahead:

Ki [1]	Ki [2]	Kb [3]	Kb [4]	Kb [5]	Kb [6]	Kb [7]	Compound
5.98 µM	1.95 µM	1.73 µM	3.3 µM	14 µM			Nc1ncnc2c1c1ccccc1n2-c1ccccc1
	0.88 µM						O=c1[nH]cnc2c1c1ccccc1n2-c1ccccc1
59.9 µM	0.028 µM						Cc1c(C)n(C(C)c2ccccc2)c2nc(-c3cccc(Cl)c3)nc(N)c12 (centres undefined)
> 250 µM	0.122 µM		0.057 µM		Non-competitive inhibition	inactive	Cc1c(C)n(-c2ccccc2)c2nc(-c3ccc(Cl)cc3)nc(N)c12
35.6 µM	1.24 µM						Cc1[nH]c2nc(-c3ccc(Cl)cc3)nc(N)c2c1C
7.71 µM	8.42 µM						NNc1ncnc2c1c1ccccc1n2-c1ccccc1
203 µM	30.4 µM						Cc1nc(N)c2c(C)c(C)n(-c3ccccc3)c2n1
21.3 µM	1.49 µM	5.5 µM	0.8 µM				Cc1[nH]c2nc(-c3ccccc3)nc(N)c2c1C
123 µM	18 µM	62 µM	22 µM				Cc1c(C)n(-c2ccccc2)c2ncnc(N)c12
40.7 µM	0.99 µM						Cc1c(C)n(-c2ccccc2)c2nc(-c3ccccc3Cl)nc(N)c12
20.8 µM	0.73 µM						Cc1[nH]c2nc(-c3cccc(Cl)c3)nc(N)c2c1C
80.8 µM	0.165 µM						Cc1c(C)n([C@@H](C)c2ccccc2)c2nc(-c3ccccc3)nc(N)c12
28.1 µM	0.052 µM						Cc1c(C)n(C(C)c2ccccc2)c2nc(-c3ccccc3Cl)nc(N)c12 (centres undefined)
85.6 µM	5.17 µM						Cc1[nH]c2nc(-c3ccccc3Cl)nc(N)c2c1C
3.71 µM	0.0047 µM	3.06 µM	0.0038 µM				Cc1c(C)n([C@H](C)c2ccccc2)c2nc(-c3ccccc3)nc(N)c12
